Assay results as given in ChEMBL document CHEMBL3091288, “Fluorine Scanning by Nonselective Fluorination: Enhancing Raf/MEK Inhibition while Keeping Physicochemical Properties” (ACS Med Chem Lett, 2013).
In brackets after ≈: the same amount, converted by molar mass.

How the values were obtained:
[1] = molecular target: RAF proto-oncogene serine/threonine-protein kinase (Homo sapiens, UniProt P04049); assay: Inhibition of C-Raf (unknown origin) assessed as phosphorylation of MEK1 after 45 mins by TR-FRET assay
RAF proto-oncogene serine/threonine-protein kinase, sequence (P04049 whole entry): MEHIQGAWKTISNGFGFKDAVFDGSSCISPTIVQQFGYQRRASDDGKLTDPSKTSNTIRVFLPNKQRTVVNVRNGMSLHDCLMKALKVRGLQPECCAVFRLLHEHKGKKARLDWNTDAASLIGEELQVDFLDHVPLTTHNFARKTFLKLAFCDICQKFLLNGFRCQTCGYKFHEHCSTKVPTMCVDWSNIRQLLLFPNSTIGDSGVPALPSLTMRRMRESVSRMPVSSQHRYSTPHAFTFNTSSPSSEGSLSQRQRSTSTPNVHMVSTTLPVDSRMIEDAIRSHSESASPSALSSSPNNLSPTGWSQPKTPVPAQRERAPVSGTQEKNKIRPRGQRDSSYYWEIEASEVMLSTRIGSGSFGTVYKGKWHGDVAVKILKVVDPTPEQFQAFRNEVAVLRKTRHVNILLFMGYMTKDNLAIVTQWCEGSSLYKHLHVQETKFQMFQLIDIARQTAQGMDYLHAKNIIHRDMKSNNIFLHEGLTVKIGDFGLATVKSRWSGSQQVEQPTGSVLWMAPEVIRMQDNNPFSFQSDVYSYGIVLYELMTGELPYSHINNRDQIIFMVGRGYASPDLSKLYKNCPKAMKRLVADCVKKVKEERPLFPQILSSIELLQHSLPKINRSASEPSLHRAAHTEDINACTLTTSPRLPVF

HCT-116 [2] = assay: Antiproliferative activity against human HCT116 cells assessed as cell viability after 96 hrs by cell counting kit-8 assay; type: functional, cell-based; details: HCT-116, 96 h
[3] = molecular target: Dual specificity mitogen-activated protein kinase kinase 1 (Homo sapiens, UniProt Q02750); assay: Inhibition of MEK1 (unknown origin) assessed as phosphorylation of Erk2 preincubated for 30 mins followed by FAM-Erktide addition measured after 60 mins by IMAP fluorescence polarization assay
Dual specificity mitogen-activated protein kinase kinase 1, sequence (Q02750 whole entry): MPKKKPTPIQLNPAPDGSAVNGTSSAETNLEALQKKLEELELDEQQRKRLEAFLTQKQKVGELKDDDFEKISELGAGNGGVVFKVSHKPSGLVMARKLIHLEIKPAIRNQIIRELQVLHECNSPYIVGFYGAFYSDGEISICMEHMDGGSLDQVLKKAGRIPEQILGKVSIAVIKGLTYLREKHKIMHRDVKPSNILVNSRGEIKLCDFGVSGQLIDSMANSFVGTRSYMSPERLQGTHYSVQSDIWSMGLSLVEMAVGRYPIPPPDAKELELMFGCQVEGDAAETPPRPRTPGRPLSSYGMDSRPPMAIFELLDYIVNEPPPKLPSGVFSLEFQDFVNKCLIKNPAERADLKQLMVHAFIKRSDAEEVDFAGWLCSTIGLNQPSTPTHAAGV

[4] = AUC (0 to 24 hrs) in BALB-nu/nu mouse at 50 mg/kg, po by LC-MS/MS analysis; type: ADME, organism-based; parameters: time < 24 hr, dose 50 mg/kg, route oral; details: plasma
[5] = Solubility of the compound in fasted state simulated intestinal fluid measured after overnight incubation by UV-HPLC analysis; type: ADME
Liver microsome = assay: Clearance in human liver microsomes at 5 uM by LC-MS/MS analysis; type: ADME
[6] = Permeability of the compound at pH 6.5 by PAMPA; type: ADME; details: read-out: permeability
[7] = AUC (0 to 24 hrs) in BALB-nu/nu mouse at 100 mg/kg, po by LC-MS/MS analysis; type: ADME, organism-based; parameters: time < 24 hr, dose 100 mg/kg, route oral; details: plasma
Procedure, shortened: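 Mice received a single oral dose of 100 mg/kg, formulated as a solution in 5% DMSO, 5% Cremophor EL, 15% PEG400, 15% HPCD and 60% water. Plasma exposure was evaluated over 24 h.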

hERG (KCNH2) = hERG (KCNH2) (Homo sapiens, UniProt Q12809); assay: Inhibition of human ERG expressed in CHO cells at 10 uM by patch clamp assay relative to control; type: cell-based; details: CHO cells expressing human ERG
hERG (KCNH2), sequence (Q12809 whole entry): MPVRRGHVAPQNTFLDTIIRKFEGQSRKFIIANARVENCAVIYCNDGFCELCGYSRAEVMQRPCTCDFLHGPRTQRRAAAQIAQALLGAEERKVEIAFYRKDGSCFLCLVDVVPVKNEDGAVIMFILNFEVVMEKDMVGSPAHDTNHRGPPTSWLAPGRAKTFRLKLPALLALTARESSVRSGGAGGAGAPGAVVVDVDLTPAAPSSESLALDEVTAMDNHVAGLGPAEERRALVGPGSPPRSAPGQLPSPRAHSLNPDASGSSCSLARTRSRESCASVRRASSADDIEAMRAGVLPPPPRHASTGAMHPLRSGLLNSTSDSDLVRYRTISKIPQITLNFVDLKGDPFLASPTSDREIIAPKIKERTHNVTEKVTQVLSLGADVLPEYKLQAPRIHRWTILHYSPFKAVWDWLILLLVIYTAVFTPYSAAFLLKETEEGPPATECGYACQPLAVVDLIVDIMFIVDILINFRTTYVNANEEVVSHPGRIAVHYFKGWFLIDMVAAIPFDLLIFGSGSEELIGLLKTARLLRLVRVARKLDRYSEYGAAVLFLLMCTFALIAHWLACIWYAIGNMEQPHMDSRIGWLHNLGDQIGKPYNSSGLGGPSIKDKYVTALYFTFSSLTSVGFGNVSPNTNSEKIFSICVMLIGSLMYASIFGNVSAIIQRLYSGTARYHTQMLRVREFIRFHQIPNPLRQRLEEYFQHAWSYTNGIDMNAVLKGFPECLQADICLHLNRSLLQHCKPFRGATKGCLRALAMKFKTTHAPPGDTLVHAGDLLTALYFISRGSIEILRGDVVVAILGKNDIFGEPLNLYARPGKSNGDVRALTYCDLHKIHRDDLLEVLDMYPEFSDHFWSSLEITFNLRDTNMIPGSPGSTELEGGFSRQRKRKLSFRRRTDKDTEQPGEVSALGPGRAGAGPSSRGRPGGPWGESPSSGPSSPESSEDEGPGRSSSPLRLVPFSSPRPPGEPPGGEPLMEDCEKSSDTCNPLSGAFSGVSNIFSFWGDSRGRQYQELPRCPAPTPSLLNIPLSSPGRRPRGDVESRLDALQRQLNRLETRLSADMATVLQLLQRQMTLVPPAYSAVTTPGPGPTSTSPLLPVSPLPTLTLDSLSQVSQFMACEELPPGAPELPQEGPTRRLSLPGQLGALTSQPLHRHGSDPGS

[8] = Oral bioavailability in mouse; type: ADME, organism-based; details: in vivo
Procedure, shortened: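 Mice received the sodium salt at 10 mg/kg iv and 20 mg/kg po, in a vehicle of 5% DMSO/5% Cremophor EL/15% PEG400/15% HPCD/60% water. Bioavailability was derived from the iv and po exposure.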

[9] = Clearance in rat at 5 mg/kg, iv and 10 mg/kg, po by LC-MS/MS analysis; type: ADME, organism-based; details: in vivo
Procedure, shortened: (§1)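 Sodium salt dosed intravenously and orally in mouse (10/20 mg/kg), rat (5.0/10 mg/kg) and monkey (2.5/5.0 mg/kg iv/po), vehicle 5% DMSO/5% Cremophor EL/15% PEG400/15% HPCD/60% water. AUC_inf from oral dosing, t1/2 from iv dosing, clearance and oral bioavailability from paired iv/po data.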

HCT-116 [10] = assay: Antitumor activity against human HCT116 cells xenografted in BALB-nu/nu mouse administered orally qd for 11 days; type: functional; details: HCT-116, po, 264 h
Procedure, shortened: (§2)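 HCT116 cells implanted subcutaneously in right flank of BALB-nu/nu mice; tumours allowed to establish before dosing. Sodium salt given orally once daily for 11 days (day 0 to day 10). Tumour size measured twice weekly; mean SD, n = 4.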

[11] = AUC (infinity) in rat at 10 mg/kg, po by LC-MS/MS analysis; type: ADME, organism-based; parameters: time infinity, dose 10 mg/kg, route oral; details: plasma; procedure, shortened: as §1
[12] = Oral bioavailability in rat at 10 mg/kg by LC-MS/MS analysis; type: ADME, organism-based; details: in vivo; procedure, shortened: as §1
[13] = Clearance in BALB-nu/nu mouse at 10 mg/kg, iv and 20 mg/kg, po by LC-MS/MS analysis; type: ADME, organism-based; details: in vivo; procedure, shortened: as §1
[14] = Half life in cynomolgus monkey at 2.5 mg/kg, iv by LC-MS/MS analysis; details: in vivo
[15] = Oral bioavailability in BALB-nu/nu mouse at 20 mg/kg by LC-MS/MS analysis; type: ADME, organism-based; details: in vivo; procedure, shortened: as §1
[16] = Half life in BALB-nu/nu mouse at 10 mg/kg, iv by LC-MS/MS analysis; type: ADME, organism-based; parameters: dose 10 mg/kg, route intravenous; details: in vivo; procedure, shortened: as §1
[17] = Half life in rat at 5 mg/kg, iv by LC-MS/MS analysis; type: ADME, organism-based; parameters: dose 5 mg/kg, route intravenous; details: in vivo; procedure, shortened: as §1
[18] = Oral bioavailability in cynomolgus monkey at 5 mg/kg by LC-MS/MS analysis; type: ADME, organism-based, Macaca fascicularis; details: in vivo; procedure, shortened: as §1
[19] = AUC (infinity) in cynomolgus monkey at 5 mg/kg, po by LC-MS/MS analysis; type: ADME, organism-based, Macaca fascicularis; parameters: dose 5 mg/kg, route oral, time infinity; details: plasma; procedure, shortened: as §1
[20] = AUC (infinity) in BALB-nu/nu mouse at 20 mg/kg, po by LC-MS/MS analysis; type: ADME, organism-based; parameters: time infinity, dose 20 mg/kg, route oral; details: plasma; procedure, shortened: as §1
Mus musculus = assay: Toxicity in BALB nu/nu mouse xenografted with human HCT116 cells assessed as body weight change at 0.3 mg/kg to 30 mg/kg, po qd for 11 days measured twice per week; type: organism-based, HCT-116; details: in vivo, 264 h
[21] = Clearance in cynomolgus monkey at 2.5 mg/kg, iv and 5 mg/kg, po by LC-MS/MS analysis; type: ADME, organism-based, Macaca fascicularis; details: in vivo; procedure, shortened: as §1
HCT-116 [22] = assay: Antitumor activity against human HCT116 cells xenografted in BALB-nu/nu mouse assessed as tumor growth inhibition at 30 mg/kg, po qd for 11 days measured twice per week relative to control; type: functional; details: HCT-116, 264 h, read-out: TGI; procedure, shortened: as §2

Row | SMILES | IC50 [1] [nM] | IC50 (HCT-116 [2]) [nM] | IC50 [3] [nM] | solubility [5] [µg/mL] | CLH (Liver microsome) [µL/min/mg] | Papp [6] [×10⁻⁶ cm/s] | AUC(0-t) at 24 h [7] [µM·h] | also measured
1 | Cc1c(Cc2cccc(NS(N)(=O)=O)c2)c(=O)oc2c(F)c(OC(=O)N(C)C)ccc12 | 120 | 140 | 240 | – | – | – | – | –
2 | Cc1c(Cc2cccc(NS(N)(=O)=O)c2)c(=O)oc2cc(OC(=O)N(C)C)c(F)cc12 | 180 | 87 | 110 | 114 (≈ 254 µM) | 6 | 5 | – | AUC(0-t) at 24 h [4]: 61 µM·h
3 | Cc1c(Cc2ccc(F)c(NS(N)(=O)=O)c2)c(=O)oc2cc(OC(=O)N(C)C)ccc12 | 1100 | 610 | 44 | 37 (≈ 82.3 µM) | 6 | 6 | – | –
4 | CNS(=O)(=O)Nc1cccc(Cc2c(C)c3ccc(OC(=O)N(C)C)cc3oc2=O)c1F | 8 | 9 | 38 | 81 (≈ 175 µM) | 13 | 5 | – | –
5 | CNS(=O)(=O)[N-]c1cccc(Cc2c(C)c3ccc(Oc4nccs4)cc3oc2=O)c1.[Na+] | – | – | – | – | – | – | 190 | –
6 | CNS(=O)(=O)Nc1cccc(Cc2c(C)c3ccc(Oc4nccs4)cc3oc2=O)c1 | 1500 | 160 | 59 | 9 (≈ 19.7 µM) | 24 | 2 | – | –
7 | CNS(=O)(=O)Nc1cccc(Cc2c(CF)c3ccc(OC(=O)N(C)C)cc3oc2=O)c1 | 120 | 30 | 66 | 72 (≈ 155 µM) | 22 | 4 | 86 | –
8 | CNS(=O)(=O)Nc1cccc(Cc2c(C)c3cc(C)c(OC(=O)N(C)C)cc3oc2=O)c1 | 78 | 22 | 29 | 11 (≈ 23.9 µM) | 17 | – | 18 | –
9 | CN(C)C(=O)Oc1ccc2c(CF)c(Cc3cccc(NS(N)(=O)=O)c3)c(=O)oc2c1 | 220 | 200 | 60 | 14 (≈ 31.1 µM) | 7 | 4 | 84 | –
10 | CNS(=O)(=O)[N-]c1cccc(Cc2c(C)c3ccc(Oc4nccs4)cc3oc2=O)c1F.[Na+] | – | – | – | – | – | – | 366 | –
11 | C#Cc1cc2c(C)c(Cc3cccc(NS(=O)(=O)NC)c3)c(=O)oc2cc1OC(=O)N(C)C | 70 | 140 | 100 | 21 (≈ 44.7 µM) | – | – | – | –
12 | CNS(=O)(=O)Nc1cccc(Cc2c(C)c3cc(C#N)c(OC(=O)N(C)C)cc3oc2=O)c1 | 55 | 24 | 85 | 40 (≈ 85 µM) | 15 | – | 39 | –
13 | CNS(=O)(=O)Nc1cccc(Cc2c(C)c3ccc(Oc4nccs4)cc3oc2=O)c1F | 63 | 11 | 26 | 15 (≈ 31.5 µM) | 9 | 3 | – | –
14 | CNS(=O)(=O)Nc1cccc(Cc2c(C)c3ccc(OC(=O)N(C)C)cc3oc2=O)c1 | 300 | 24 | 110 | 32 (≈ 71.8 µM) | 20 | 6 | – | –
15 | CNS(=O)(=O)Nc1cccc(Cc2c(C)c3ccc(Oc4ncccn4)cc3oc2=O)c1 | > 10000 | 190 | 810 | 29 (≈ 64.1 µM) | 20 | 6 | 223 | –
16 | Cc1c(Cc2cccc([N-]S(N)(=O)=O)c2F)c(=O)oc2cc(OC(=O)N(C)C)ccc12.[Na+] | – | – | – | – | – | – | – | AUC(0-t) at 24 h [4]: 40 µM·h
17 | Cc1c(Cc2cccc(NS(N)(=O)=O)c2F)c(=O)oc2cc(OC(=O)N(C)C)ccc12 | 13 | 18 | 53 | 273 (≈ 607 µM) | 6 | 6 | – | –
18 | CNS(=O)(=O)[N-]c1cccc(Cc2c(C)c3ccc(OC(=O)N(C)C)cc3oc2=O)c1F.[Na+] | – | – | – | – | – | – | 70 | –
19 | Cc1c(Cc2cc(NS(N)(=O)=O)ccc2F)c(=O)oc2cc(OC(=O)N(C)C)ccc12 | 830 | 950 | 940 | 9 (≈ 20 µM) | 6 | 5 | 176 | –
20 | CNS(=O)(=O)[N-]c1cccc(Cc2c(C)c3ccc(OC(=O)N(C)C)cc3oc2=O)c1.[Na+] | – | – | – | – | – | – | 78 | –
21 | CNS(=O)(=O)Nc1cccc(Cc2c(C)c3ccc(Oc4ncccn4)cc3oc2=O)c1C | 3600 | 330 | 4200 | < 4 | – | – | – | –
22 | CNS(=O)(=O)Nc1cccc(Cc2c(C)c3cc(I)c(OC(=O)N(C)C)cc3oc2=O)c1 | 25 | 8 | 5 | 8 (≈ 14 µM) | 33 | – | 16 | –
23 | Cc1c(Cc2cccc([N-]S(N)(=O)=O)c2)c(=O)oc2cc(OC(=O)N(C)C)ccc12.[Na+] | – | – | – | – | – | – | 104 | –
24 | CNS(=O)(=O)Nc1cccc(Cc2c(C)c3cc(F)c(OC(=O)N(C)C)cc3oc2=O)c1 | – | 22 | 64 | 55 (≈ 119 µM) | 13 | 5 | 99 | –
25 | CNS(=O)(=O)Nc1ccc(F)c(Cc2c(C)c3ccc(OC(=O)N(C)C)cc3oc2=O)c1 | 2400 | 550 | 2900 | 51 (≈ 110 µM) | 22 | 5 | 75 | –
26 | CNS(=O)(=O)Nc1cccc(Cc2c(C)c3ccc(Oc4ncccn4)cc3oc2=O)c1F | 23 | 17 | 97 | 13 (≈ 27.6 µM) | 7 | 6 | 425 | inhibition at 10 µM (hERG (KCNH2)): 25%
27 | Cc1c(Cc2cccc(NS(N)(=O)=O)c2)c(=O)oc2cc(OC(=O)N(C)C)ccc12 | 530 | 95 | 230 | 32 (≈ 74.2 µM) | 6 | 6 | – | bioavailability [8]: 62%
28 | CNS(=O)(=O)[N-]c1cccc(Cc2c(C)c3ccc(Oc4ncccn4)cc3oc2=O)c1F.[Na+] | – | – | – | – | – | – | – | clearance [9]: 6.6 mL/min/kg; ED50 (HCT-116 [10]): 1.4 mg/kg; AUC(0-inf) [11]: 43 µM·h; bioavailability [12]: 84%; clearance [13]: 6.8 mL/min/kg; half-life [14]: 2.9 h; bioavailability [15]: 75%; half-life [16]: 4.8 h; half-life [17]: 1.3 h; bioavailability [18]: 59%; AUC(0-inf) [19]: 108 µM·h; AUC(0-inf) [20]: 75 µM·h; Activity (Mus musculus): Non-toxic; clearance [21]: 0.9 mL/min/kg; inhibition in vivo at 30 mg/kg (HCT-116 [22]): 119%
